What was measured:
Assay type in all cases: functional
Streptococcus pneumoniae [1] = experiment: Antimicrobial activity against Streptococcus pneumoniae isolate 3260 by agar dilution method
Streptococcus pneumoniae [2] = experiment: Antimicrobial activity against Streptococcus pneumoniae 7 by time-kill analysis
Outline: (§1)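 Time-kill in cation-adjusted Mueller-Hinton broth with 5% lysed horse blood; inocula 5 × 105 to 5 × 10^6 CFU/ml; drugs at MIC, 2× and 4× MIC; 35°C shaking water bath; viable counts at 0, 3, 6, 12, 24 h. Bactericidal = ≥3 log10 CFU/ml (99.9%) drop from original inoculum; 90%/99%/99.9% killing scored per strain.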

Streptococcus pneumoniae [3] = experiment: Antimicrobial activity against Streptococcus pneumoniae isolate 3282 by agar dilution method
Streptococcus pneumoniae [4] = experiment: Antimicrobial activity against Streptococcus pneumoniae isolate 3481 by agar dilution method
Outline: (§2)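 Agar dilution MIC on Mueller-Hinton agar with 5% sheep blood, inocula 10^4 CFU/spot; amoxicillin-clavulanate combined 1:2; S. pneumoniae ATCC 49619 quality control each run.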

Streptococcus pneumoniae [5] = experiment: Antimicrobial activity against Streptococcus pneumoniae isolate 3681 by agar dilution method; outline: as §2
Streptococcus pneumoniae [6] = experiment: Antimicrobial activity against penicillin-resistant Streptococcus pneumoniae by agar dilution method; outline: as §2
Streptococcus pneumoniae [7] = experiment: Antimicrobial activity against Streptococcus pneumoniae isolate 3374 by agar dilution method; outline: as §2
Streptococcus pneumoniae [8] = experiment: Antimicrobial activity against Streptococcus pneumoniae isolate 37 by agar dilution method; outline: as §2
Streptococcus pneumoniae [9] = experiment: Antimicrobial activity against Streptococcus pneumoniae isolate 1564 by agar dilution method
Streptococcus pneumoniae [10] = experiment: Antimicrobial activity against Streptococcus pneumoniae isolate 1394 by agar dilution method
Streptococcus pneumoniae [11] = experiment: Antimicrobial activity against Streptococcus pneumoniae isolate 1055 by agar dilution method
Streptococcus pneumoniae [12] = experiment: Antimicrobial activity against Streptococcus pneumoniae 9 by time-kill analysis
Outline: as §1, with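 “12 and” for “12,”, “if” for “=”, “reduction” for “drop”, “90% and 99%” for “90%/99%/99.9%”, “also scored.” for “scored per strain.”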

Streptococcus pneumoniae [13] = experiment: Antimicrobial activity against Streptococcus pneumoniae 2 by time-kill analysis; outline: as §1
Streptococcus pneumoniae [14] = experiment: Antimicrobial activity against Streptococcus pneumoniae isolate 3587 by agar dilution method
Streptococcus pneumoniae [15] = experiment: Antimicrobial activity against Streptococcus pneumoniae 11 by time-kill analysis; outline: as §1
Streptococcus pneumoniae [16] = experiment: Antimicrobial activity against penicillin-intermediate Streptococcus pneumoniae by agar dilution method
Streptococcus pneumoniae [17] = experiment: Antimicrobial activity against Streptococcus pneumoniae isolate 3346 by agar dilution method
Streptococcus pneumoniae [18] = experiment: Antimicrobial activity against Streptococcus pneumoniae isolate 2880 by agar dilution method; outline: as §2
Streptococcus pneumoniae [19] = experiment: Antimicrobial activity against Streptococcus pneumoniae 5 by time-kill analysis
Outline: as §1, with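 “12 and” for “12,”, “if” for “=”, “reduction” for “drop”, “90% and 99%” for “90%/99%/99.9%”, “also scored.” for “scored per strain.”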

Streptococcus pneumoniae [20] = experiment: Antimicrobial activity against Streptococcus pneumoniae isolate 1146 by agar dilution method; outline: as §2
Streptococcus pneumoniae [21] = experiment: Antimicrobial activity against Streptococcus pneumoniae 4 by time-kill analysis; outline: as §1
Streptococcus pneumoniae [22] = experiment: Antimicrobial activity against Streptococcus pneumoniae 1 by time-kill analysis
Outline: as §1, with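 “12 and” for “12,”, “if” for “=”, “reduction” for “drop”, “90% and 99%” for “90%/99%/99.9%”, “also scored.” for “scored per strain.”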

Streptococcus pneumoniae [23] = experiment: Antimicrobial activity against Streptococcus pneumoniae isolate 24 by agar dilution method
Streptococcus pneumoniae [24] = experiment: Antimicrobial activity against Streptococcus pneumoniae isolate 1384 by agar dilution method; outline: as §2
Streptococcus pneumoniae [25] = experiment: Antimicrobial activity against penicillin-susceptible Streptococcus pneumoniae by agar dilution method
Streptococcus pneumoniae [26] = experiment: Antimicrobial activity against Streptococcus pneumoniae isolate 1397 by agar dilution method; outline: as §2
Streptococcus pneumoniae [27] = experiment: Antimicrobial activity against Streptococcus pneumoniae isolate 3275 by agar dilution method; outline: as §2
Streptococcus pneumoniae [28] = experiment: Antimicrobial activity against Streptococcus pneumoniae 3 by time-kill analysis; outline: as §1
Streptococcus pneumoniae [29] = experiment: Antimicrobial activity against Streptococcus pneumoniae isolate 4755 by agar dilution method; outline: as §2
Streptococcus pneumoniae [30] = experiment: Antimicrobial activity against Streptococcus pneumoniae isolate 2688 by agar dilution method; outline: as §2
Streptococcus pneumoniae [31] = experiment: Antimicrobial activity against Streptococcus pneumoniae isolate 2686 by agar dilution method; outline: as §2
Streptococcus pneumoniae [32] = experiment: Antimicrobial activity against Streptococcus pneumoniae 19A by agar dilution method; outline: as §2
Streptococcus pneumoniae [33] = experiment: Antimicrobial activity against Streptococcus pneumoniae isolate 3458 by agar dilution method
Streptococcus pneumoniae [34] = experiment: Antimicrobial activity against Streptococcus pneumoniae isolate 4747 by agar dilution method; outline: as §2
Streptococcus pneumoniae [35] = experiment: Antimicrobial activity against Streptococcus pneumoniae isolate 2617 by agar dilution method; outline: as §2
Streptococcus pneumoniae [36] = experiment: Antimicrobial activity against Streptococcus pneumoniae isolate 3412 by agar dilution method; outline: as §2
Streptococcus pneumoniae [37] = experiment: Antimicrobial activity against Streptococcus pneumoniae 8 by time-kill analysis; outline: as §1
Streptococcus pneumoniae [38] = experiment: Antimicrobial activity against Streptococcus pneumoniae isolate 3455 by agar dilution method
Streptococcus pneumoniae [39] = experiment: Antimicrobial activity against Streptococcus pneumoniae isolate 1424 by agar dilution method; outline: as §2
Streptococcus pneumoniae [40] = experiment: Antimicrobial activity against Streptococcus pneumoniae 10 by time-kill analysis; outline: as §1
Streptococcus pneumoniae [41] = experiment: Antimicrobial activity against Streptococcus pneumoniae isolate 33 by agar dilution method; outline: as §2
Streptococcus pneumoniae [42] = experiment: Antimicrobial activity against Streptococcus pneumoniae 6 by time-kill analysis; outline: as §1
Streptococcus pneumoniae [43] = experiment: Antimicrobial activity against Streptococcus pneumoniae isolate 3791 by agar dilution method; outline: as §2
Streptococcus pneumoniae [44] = experiment: Antimicrobial activity against Streptococcus pneumoniae isolate 3263 by agar dilution method
Streptococcus pneumoniae [45] = experiment: Antimicrobial activity against Streptococcus pneumoniae isolate 1147 by agar dilution method; outline: as §2
Streptococcus pneumoniae [46] = experiment: Antimicrobial activity against Streptococcus pneumoniae isolate 2874 by agar dilution method; outline: as §2
Streptococcus pneumoniae [47] = experiment: Antimicrobial activity against Streptococcus pneumoniae 12 by time-kill analysis; outline: as §1

COc1c(N2CCNC(C)C2)c(F)cc2c(=O)c(C(=O)O)cn(C3CC3)c12 (stereo not drawn) [GATIFLOXACIN]
0.125 µg/mL: MIC (Streptococcus pneumoniae [1]) | MIC (Streptococcus pneumoniae [3]) | MIC (Streptococcus pneumoniae [17]) | MIC (Streptococcus pneumoniae [34])
1 µg/mL: MIC90 (Streptococcus pneumoniae [6])
16 µg/mL: MIC (Streptococcus pneumoniae [11])
0.25 µg/mL: MIC (Streptococcus pneumoniae [4]) | MIC (Streptococcus pneumoniae [7]) | MIC (Streptococcus pneumoniae [13]) | MIC (Streptococcus pneumoniae [14]) | MIC50 (Streptococcus pneumoniae [16]) | MIC (Streptococcus pneumoniae [18]) | MIC (Streptococcus pneumoniae [27]) | MIC (Streptococcus pneumoniae [28]) | MIC (Streptococcus pneumoniae [29]) | MIC (Streptococcus pneumoniae [31]) | MIC (Streptococcus pneumoniae [36]) | MIC (Streptococcus pneumoniae [37]) | MIC (Streptococcus pneumoniae [39]) | MIC (Streptococcus pneumoniae [40]) | MIC (Streptococcus pneumoniae [42]) | MIC (Streptococcus pneumoniae [44]) | MIC (Streptococcus pneumoniae [47])
2 µg/mL: MIC (Streptococcus pneumoniae [20])
4 µg/mL: MIC (Streptococcus pneumoniae [21]) | MIC (Streptococcus pneumoniae [22]) | MIC90 (Streptococcus pneumoniae [25]) | MIC (Streptococcus pneumoniae [45])
0.5 µg/mL: MIC (Streptococcus pneumoniae [2]) | MIC (Streptococcus pneumoniae [5]) | MIC50 (Streptococcus pneumoniae [6]) | MIC (Streptococcus pneumoniae [8]) | MIC (Streptococcus pneumoniae [9]) | MIC (Streptococcus pneumoniae [10]) | MIC (Streptococcus pneumoniae [12]) | MIC (Streptococcus pneumoniae [15]) | MIC90 (Streptococcus pneumoniae [16]) | MIC (Streptococcus pneumoniae [19]) | MIC (Streptococcus pneumoniae [23]) | MIC (Streptococcus pneumoniae [24]) | MIC50 (Streptococcus pneumoniae [25]) | MIC (Streptococcus pneumoniae [26]) | MIC (Streptococcus pneumoniae [30]) | MIC50 (Streptococcus pneumoniae [32]) | MIC90 (Streptococcus pneumoniae [32]) | MIC (Streptococcus pneumoniae [33]) | MIC (Streptococcus pneumoniae [35]) | MIC (Streptococcus pneumoniae [38]) | MIC (Streptococcus pneumoniae [41]) | MIC (Streptococcus pneumoniae [43]) | MIC (Streptococcus pneumoniae [46])

C[C@@H](O)[C@H]1C(=O)N2C(C(=O)O)=C(S[C@@H]3CN[C@H](C(=O)Nc4cccc(C(=O)O)c4)C3)[C@H](C)[C@H]12 [ERTAPENEM]
0.03 µg/mL: MIC (Streptococcus pneumoniae [13]) | MIC (Streptococcus pneumoniae [22])
0.25 µg/mL: MIC (Streptococcus pneumoniae [28])
0.5 µg/mL: MIC (Streptococcus pneumoniae [47])
2 µg/mL: MIC (Streptococcus pneumoniae [2]) | MIC (Streptococcus pneumoniae [15])
4 µg/mL: MIC (Streptococcus pneumoniae [19])
0.12 µg/mL: MIC (Streptococcus pneumoniae [12]) | MIC (Streptococcus pneumoniae [40]) | MIC (Streptococcus pneumoniae [42])
1 µg/mL: MIC (Streptococcus pneumoniae [21]) | MIC (Streptococcus pneumoniae [37])
